Measurements from ChEMBL document CHEMBL1649505, “Activity of telavancin against Staphylococcus aureus strains with various vancomycin susceptibilities in an in vitro pharmacokinetic/pharmacodynamic model with simulated endocardial vegetations” (Antimicrob Agents Chemother, 2009).
≈ marks a conversion by molar mass, not a printed value. Calls of active or inactive are those of the source. The calls are words filed in the database; no cut-off is given here.

How the values were obtained:
[1] = test system: Staphylococcus aureus; assay: Antimicrobial activity against heteroresistant glycopeptide-intermediate Staphylococcus aureus 1629 by broth microdilution method; assay type: functional
Outline: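 MICs determined by broth microdilution at ~5.5 log10 CFU/ml following CLSI guidelines.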

[2] = test system: Staphylococcus aureus; assay: Antimicrobial activity against glycopeptide-intermediate Staphylococcus aureus NJ992 by broth microdilution method
[3] = test system: Staphylococcus aureus; assay: microbe, parasite or virus in culture; conditions: 494
[4] = test system: Staphylococcus aureus; assay: microbe, parasite or virus in culture; conditions: 1199
[5] = Cmax in in vitro pharmacokinetic/pharmacodynamic model at 300 mg for every 8 hrs
[6] = AUC (0 to 24 hrs) in in vitro pharmacokinetic/pharmacodynamic model at 300 mg for every 8 hrs
[7] = Cmax in in vitro pharmacokinetic/pharmacodynamic model at 1 g for every 12 hrs; assay type: ADME; parameters: dose 1 g
Outline: (§1)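 Drugs given as boluses into the central compartment of a 250-ml glass in vitro PK/PD model over 96 h. Samples taken via the injection port at 1, 4, 8, 24, 32, 48, 72 and 96 h. […] Half-life, peak and AUC derived by the trapezoidal method. Models run in duplicate; mean ± SD.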

[8] = Half life in in vitro pharmacokinetic/pharmacodynamic model at 1 g for every 12 hrs; assay type: ADME; outline: as §1
[9] = AUC (0 to 24 hrs) in in vitro pharmacokinetic/pharmacodynamic model at 1 g for every 12 hrs; assay type: ADME; parameters: dose 1 g, time < 24 hr; outline: as §1
[10] = Cmax in in vitro pharmacokinetic/pharmacodynamic model at 5 mg/kg for every 24 hrs; assay type: ADME, organism-based; parameters: dose 5 mg/kg; outline: as §1
[11] = Half life in in vitro pharmacokinetic/pharmacodynamic model at 5 mg/kg for every 24 hrs; assay type: ADME, organism-based; parameters: dose 5 mg/kg; outline: as §1
[12] = AUC (0 to 24 hrs) in in vitro pharmacokinetic/pharmacodynamic model at 5 mg/kg for every 24 hrs; assay type: ADME, organism-based; parameters: time < 24 hr, dose 5 mg/kg; outline: as §1
[13] = AUC (0 to 24 hrs) in in vitro pharmacokinetic/pharmacodynamic model at 10 mg/kg for every 12 hrs; assay type: ADME, organism-based; parameters: time < 24 hr, dose 10 mg/kg; conditions: in the assay text read “every 24 hrs” for “every 12 hrs”
Outline: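 Central compartment (250 ml glass in vitro PK/PD model holding simulated endocardial vegetations) sampled via injection port at 1, 4, 8, 24, 32, 48, 72 and 96 h. Drug levels measured by agar-well bioassay with Micrococcus luteus ATCC 9341 (zone sizes after 18–24 h at 35°C). Peak, half-life and AUC derived by trapezoidal method. Models run in duplicate; mean ± SD.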

[14] = test system: Staphylococcus aureus; assay: Antibacterial activity against methicillin-susceptible Staphylococcus aureus 1199 assessed as bacterial load per gram in in vitro pharmacokinetic/pharmacodynamic model at 10 mg/kg administered daily after 96 hrs; assay type: functional
Outline: (§2)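 250-ml in vitro PK/PD model holding simulated endocardial vegetations, inoculum ~9 log10 CFU/g. Regimens simulated over 96 h: telavancin 10 mg/kg daily (peak 87.5 μg/ml, t½ 8 h) or vancomycin 1 g every 12 h (trough 10 μg/ml, t½ 6 h). Two SEVs per model removed at 0–96 h, homogenized, diluted and plated on TSA at 35°C for 18–24 h. Detection limit 2 log10 CFU/g; models in duplicate.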

[15] = test system: Staphylococcus aureus; assay: Antibacterial activity against heteroresistant glycopeptide-intermediate Staphylococcus aureus 1629 assessed as bacterial load per gram in in vitro pharmacokinetic/pharmacodynamic model at 10 mg/kg administered daily after 96 hrs; assay type: functional; outline: as §2
[16] = test system: Staphylococcus aureus; assay: Antibacterial activity against glycopeptide-intermediate Staphylococcus aureus NJ992 assessed as bacterial load per gram in in vitro pharmacokinetic/pharmacodynamic model at 10 mg/kg administered daily after 96 hrs; assay type: functional
[17] = test system: Staphylococcus aureus; assay: Antibacterial activity against heteroresistant glycopeptide-intermediate Staphylococcus aureus 1629 assessed as decrease in bacterial load in in vitro pharmacokinetic/pharmacodynamic model at 10 mg/kg administered daily after 64 hrs; assay type: functional, organism-based; parameters: dose 10 mg/kg; outline: as §2
[18] = test system: Staphylococcus aureus; assay: Antibacterial activity against glycopeptide-intermediate Staphylococcus aureus NJ992 assessed as decrease in bacterial load in in vitro pharmacokinetic/pharmacodynamic model at 10 mg/kg administered daily after 62 hrs; assay type: functional, organism-based; parameters: dose 10 mg/kg; outline: as §2
[19] = test system: Staphylococcus aureus; assay: Antibacterial activity against methicillin-resistant Staphylococcus aureus 494 assessed as decrease in bacterial load in in vitro pharmacokinetic/pharmacodynamic model at 1 g for every 12 hrs administered daily after 96 hrs; assay type: functional, organism-based; outline: as §2
[20] = test system: Staphylococcus aureus; assay: Antibacterial activity against methicillin-susceptible Staphylococcus aureus 1199 assessed as decrease in bacterial load in in vitro pharmacokinetic/pharmacodynamic model at 1 g for every 12 hrs administered daily after 96 hrs; assay type: functional, organism-based; outline: as §2
[21] = test system: Staphylococcus aureus; assay: Antibacterial activity against heteroresistant glycopeptide-intermediate Staphylococcus aureus 1629 assessed as decrease in bacterial load in in vitro pharmacokinetic/pharmacodynamic model at 1 g for every 12 hrs administered daily after 96 hrs; assay type: functional, organism-based; outline: as §2
[22] = test system: Staphylococcus aureus; assay: Antibacterial activity against glycopeptide-intermediate Staphylococcus aureus NJ992 assessed as decrease in bacterial load in in vitro pharmacokinetic/pharmacodynamic model at 1 g for every 12 hrs administered daily after 96 hrs; assay type: functional, organism-based; outline: as §2

CO[C@H]1/C=C/O[C@@]2(C)Oc3c(C)c(O)c4c(O)c(c(/C=N/N5CCN(C)CC5)c(O)c4c3C2=O)NC(=O)/C(C)=C\C=C\[C@H](C)[C@H](O)[C@@H](C)[C@@H](O)[C@@H](C)[C@H](OC(C)=O)[C@@H]1C [RIFAMPIN]
MIC [1]: 0.004 µg/mL (≈ 0.00486 µM)
MIC [2]: 2050 µg/mL (≈ 2490 µM)
MIC [3]: 0.004 µg/mL (≈ 0.00486 µM)
MIC [4]: 0.004 µg/mL (≈ 0.00486 µM)
Cmax [5]: 4900 ng/mL
AUC at 24 h [6]: 64.4 µg·h/mL

CN[C@H](CC(C)C)C(=O)N[C@H]1C(=O)N[C@@H](CC(N)=O)C(=O)N[C@H]2C(=O)N[C@H]3C(=O)N[C@H](C(=O)N[C@H](C(=O)O)c4cc(O)cc(O)c4-c4cc3ccc4O)[C@H](O)c3ccc(c(Cl)c3)Oc3cc2cc(c3O[C@@H]2O[C@H](CO)[C@@H](O)[C@H](O)[C@H]2O[C@H]2C[C@](C)(N)[C@H](O)[C@H](C)O2)Oc2ccc(cc2Cl)[C@H]1O [VANCOMYCIN]
Cmax [7]: 37000 ng/mL
half-life [8]: 6.2 h
AUC at 24 h [9]: 391 µg·h/mL
MIC [2]: 8 µg/mL (≈ 5.52 µM)

GENTAMICIN [listing 1 of 2 here]
MIC [1]: 0.25 µg/mL

GENTAMICIN [listing 2 of 2 here]
Cmax [10]: 15800 ng/mL
t1/2 [11]: 3.4 h
AUC [12]: 63.1 µg·h/mL

CCCCCCCCCCNCCN[C@@]1(C)C[C@H](O[C@H]2[C@H](Oc3c4cc5cc3Oc3ccc(cc3Cl)[C@@H](O)[C@@H](NC(=O)[C@@H](CC(C)C)NC)C(=O)N[C@@H](CC(N)=O)C(=O)N[C@H]5C(=O)N[C@H]3C(=O)N[C@H](C(=O)N[C@H](C(=O)O)c5cc(O)c(CNCP(=O)(O)O)c(O)c5-c5cc3ccc5O)[C@H](O)c3ccc(c(Cl)c3)O4)O[C@H](CO)[C@@H](O)[C@@H]2O)O[C@@H](C)[C@H]1O [TELAVANCIN]
AUC at 24 h [13]: 969 µg·h/mL
CFU/g [14]: 2.8
CFU/g [15]: 4.2 log10 CFU/g
CFU/g [16]: 4.1 log10 CFU/g
Activity [17]: Active
Activity [18]: Active
Activity [19]: inactive
Activity [20]: inactive
Activity [21]: inactive
Activity [22]: inactive
MIC [1]: 0.125 µg/mL (≈ 0.0712 µM)
MIC [2]: 0.5 µg/mL (≈ 0.285 µM)
MIC [3]: 0.125 µg/mL (≈ 0.0712 µM)
MIC [4]: 0.25 µg/mL (≈ 0.142 µM)
